Reference: ChEMBL document CHEMBL5608187, “Discovery of pyridoquinoxaline-based new P-gp inhibitors as coadjutant against Multi Drug Resistance in cancer” (Eur J Med Chem, 2024)
The source made the active and inactive calls. The calls are words filed in the database; no cut-off is given here.

What was measured:
[1] = molecular target: T1, ATP-dependent translocase ABCB1 (Homo sapiens, UniProt P08183); assay: Inhibition of P-gp in human CAKI-2 cells assessed as increase in green fluorescence intensity at 0.1 to 10 uM incubated for 15 mins followed by incubation with EFFLUX-ID Green Detection Reagent and Hoeschst-33342 dye and measured after 30 mins by fluorescence analysis; type: cell-based; settings: caki-2, 0.25 h, dose 0.1-10 µM
Procedure, shortened: (§1)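 5000 cells/well in phenol-red-free medium plated 24 h before; compounds 0.1, 1, 10 µM for 15 min, then EFLUXX-ID Green reagent (1:200) plus Hoechst-33342 1 µg/mL, 30 min 37 °C. Widefield imaging; median green intensity from 250 cells per well normalized to untreated wells. Mean ± SD of three wells; one-tailed t-test.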

SK-HEP1 [2] = assay: Coadjutant activity against multidrug resistance in human SK-HEP1 cells assessed as potentiation of vincristine-induced cell growth inhibition at 4 uM incubated for 72 hrs in presence of 0.02 to 20 uM vincristine by SiR-DNA/CellTox Green Dye based fluorescence analysis; type: functional
Procedure, shortened: (§2)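 Growth by live-cell imaging: 500 cells/well plated with SiR-DNA and CellTox Green dye; serial dilutions in phenol-red-free complete medium added next day. Imaged at addition and at 72 h. Live cells = SiR-DNA nuclei minus CellTox-positive dead cells; percentage growth calculated. Three technical replicates; two-tailed t-test. Inhibitor paired with anticancer drug at fixed or scaled levels.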

[3] = Cytotoxicity against human HGC-27 cells assessed as inhibition of cell growth at 4 uM incubated for 72 hrs by SiR-DNA/CellTox Green Dye based fluorescence analysis relative to control; type: toxicity
Procedure, shortened: (§3)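 Single-agent control at 4 µM, no anticancer drug. 500 cells/well with SiR-DNA and CellTox Green; imaged at addition and 72 h. Live count = total nuclei minus dead cells, expressed as percent growth. Three technical replicates.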

HMC3 = assay: Cytotoxicity against human HMC3 cells assessed as effect on cell viability at 0.1 to 100 uM incubated for 24 to 72 hrs by MTT assay; type: toxicity, cell-based; settings: hmc3, 100 µM, dose lower 0.1 µM, time lower 24 hrs, dose upper 100 µM, time upper 72 hrs
Procedure, shortened: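 HMC3 microglia in high-glucose DMEM/10% FBS, 37 °C 5% CO2, treated 0.1–100 µM for 24, 48 or 72 h; vehicle-treated controls. MTT 0.5 mg/mL, 4 h 37 °C, formazan dissolved in DMSO, read at 540 nm; viability as percent of control. Three independent experiments in triplicate, mean ± S.E.M., one-way ANOVA with Tukey.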

A704 = assay: Coadjutant activity against multidrug resistance in human A704 cells assessed as potentiation of etoposide-induced cell growth inhibition at 4 uM incubated for 72 hrs in presence of 0.04 to 40 uM etoposide by SiR-DNA/CellTox Green Dye based fluorescence analysis; type: functional; procedure, shortened: as §2
HT-29 [4] = assay: Coadjutant activity against multidrug resistance in human HT-29 cells assessed as potentiation of vincristine-induced cell growth inhibition at 4 uM incubated for 72 hrs in presence of 0.02 to 20 uM vincristine by SiR-DNA/CellTox Green Dye based fluorescence analysis; type: functional; procedure, shortened: as §2
HuP-T3 [5] = assay: Cytotoxicity against human Hup-T3 cells assessed as inhibition of cell growth at 4 uM incubated for 72 hrs by SiR-DNA/CellTox Green Dye based fluorescence analysis; type: toxicity; settings: hup-t3, 72 h; procedure, shortened: as §3
U-87 MG [6] = assay: Coadjutant activity against multidrug resistance in human U-87 MG cells assessed as potentiation of etoposide-induced cell growth inhibition at 4 uM incubated for 72 hrs in presence of 0.04 to 40 uM etoposide by SiR-DNA/CellTox Green Dye based fluorescence analysis; type: functional; settings: U-87MG ATCC; procedure, shortened: as §2
U-87 MG [7] = assay: Cytotoxicity against human U-87 MG cells assessed as inhibition of cell growth at 4 uM incubated for 72 hrs by SiR-DNA/CellTox Green Dye based fluorescence analysis; type: toxicity; settings: u-87mg atcc; procedure, shortened: as §3
SK-HEP1 [8] = assay: Coadjutant activity against multidrug resistance in human SK-HEP1 cells assessed as potentiation of cisplatin-induced cell growth inhibition at 0.25 to 4 uM incubated for 72 hrs in presence of 0.25 uM cisplatin by SiR-DNA/CellTox Green Dye based fluorescence analysis; type: functional; settings: dose 0.25-4 µM
Procedure, shortened: (§4)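 Cisplatin co-treatment, 72 h imaging growth assay (SiR-DNA nuclei minus CellTox Green dead cells, 500 cells/well, phenol-red-free medium). Combinations: inhibitor fixed with cisplatin 0.1–100 µM, or cisplatin fixed at 0.25 µM with inhibitor 0.25–4 µM. Three technical replicates, mean ± SD; two-tailed t-test.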

[9] = molecular target: T1, ATP-dependent translocase ABCB1; assay: Inhibition of P-gp in human HCT-15 cells assessed as increase in green fluorescence intensity at 1 to 10 uM incubated for 15 mins followed by incubation with EFFLUX-ID Green Detection Reagent and Hoeschst-33342 dye and measured after 30 mins by fluorescence analysis; type: cell-based; settings: hct-15, 0.25 h, dose 1-10 µM; procedure, shortened: as §1
U-87 MG [10] = assay: Coadjutant activity against multidrug resistance in human U-87 MG cells assessed as potentiation of vincristine-induced cell growth inhibition at 0.25 to 4 uM incubated for 72 hrs in presence of 0.2 uM vincristine by SiR-DNA/CellTox Green Dye based fluorescence analysis; type: functional; settings: U-87MG ATCC, dose 0.25-4 µM; procedure, shortened: as §2
[11] = molecular target: T1, ATP-dependent translocase ABCB1; assay: Inhibition of P-gp in human HCT-15 cells assessed as increase in green fluorescence intensity at 0.1 to 1 uM incubated for 15 mins followed by incubation with EFFLUX-ID Green Detection Reagent and Hoeschst-33342 dye and measured after 30 mins by fluorescence analysis; type: cell-based; settings: hct-15, 0.25 h, dose 0.1-1 µM; procedure, shortened: as §1
HuP-T3 [12] = assay: Coadjutant activity against multidrug resistance in human HuP-T3 cells assessed as potentiation of cisplatin-induced cell growth inhibition at 0.25 to 4 uM incubated for 72 hrs in presence of 0.25 uM cisplatin by SiR-DNA/CellTox Green Dye based fluorescence analysis; type: functional; settings: dose 0.25-4 µM; procedure, shortened: as §4
HGC-27 = assay: Coadjutant activity against multidrug resistance in human HGC-27 cells assessed as potentiation of vincristine-induced cell growth inhibition by measuring cell growth at 4 uM incubated for 72 hrs in presence of 0.02 to 20 uM vincristine by SiR-DNA/CellTox Green Dye based fluorescence analysis; type: functional; set-up: scale not given: the % may be the effect or the level left; procedure, shortened: as §2
HT-29 [13] = assay: Coadjutant activity against multidrug resistance in human HT-29 cells assessed as potentiation of cisplatin-induced cell growth inhibition at 0.25 to 4 uM incubated for 72 hrs in presence of 0.25 uM cisplatin by SiR-DNA/CellTox Green Dye based fluorescence analysis; type: functional; settings: dose 0.25-4 µM; procedure, shortened: as §4
HuP-T3 [14] = assay: Coadjutant activity against multidrug resistance in human Hup-T3 cells assessed as potentiation of cisplatin-induced cell growth inhibition at 4 uM incubated for 72 hrs in presence of 0.1 to 100 uM cisplatin by SiR-DNA/CellTox Green Dye based fluorescence analysis; type: functional; procedure, shortened: as §4
[15] = molecular target: T1, ATP-dependent translocase ABCB1; assay: Inhibition of P-gp in human HCT-15 cells assessed as fold increase in green fluorescence intensity at 10 uM incubated for 15 mins followed by incubation with EFFLUX-ID Green Detection Reagent and Hoeschst-33342 dye and measured after 30 mins by fluorescence analysis relative to control; type: cell-based; settings: hct-15, 0.25 h; procedure, shortened: as §1

T1 sequence (P08183 whole entry): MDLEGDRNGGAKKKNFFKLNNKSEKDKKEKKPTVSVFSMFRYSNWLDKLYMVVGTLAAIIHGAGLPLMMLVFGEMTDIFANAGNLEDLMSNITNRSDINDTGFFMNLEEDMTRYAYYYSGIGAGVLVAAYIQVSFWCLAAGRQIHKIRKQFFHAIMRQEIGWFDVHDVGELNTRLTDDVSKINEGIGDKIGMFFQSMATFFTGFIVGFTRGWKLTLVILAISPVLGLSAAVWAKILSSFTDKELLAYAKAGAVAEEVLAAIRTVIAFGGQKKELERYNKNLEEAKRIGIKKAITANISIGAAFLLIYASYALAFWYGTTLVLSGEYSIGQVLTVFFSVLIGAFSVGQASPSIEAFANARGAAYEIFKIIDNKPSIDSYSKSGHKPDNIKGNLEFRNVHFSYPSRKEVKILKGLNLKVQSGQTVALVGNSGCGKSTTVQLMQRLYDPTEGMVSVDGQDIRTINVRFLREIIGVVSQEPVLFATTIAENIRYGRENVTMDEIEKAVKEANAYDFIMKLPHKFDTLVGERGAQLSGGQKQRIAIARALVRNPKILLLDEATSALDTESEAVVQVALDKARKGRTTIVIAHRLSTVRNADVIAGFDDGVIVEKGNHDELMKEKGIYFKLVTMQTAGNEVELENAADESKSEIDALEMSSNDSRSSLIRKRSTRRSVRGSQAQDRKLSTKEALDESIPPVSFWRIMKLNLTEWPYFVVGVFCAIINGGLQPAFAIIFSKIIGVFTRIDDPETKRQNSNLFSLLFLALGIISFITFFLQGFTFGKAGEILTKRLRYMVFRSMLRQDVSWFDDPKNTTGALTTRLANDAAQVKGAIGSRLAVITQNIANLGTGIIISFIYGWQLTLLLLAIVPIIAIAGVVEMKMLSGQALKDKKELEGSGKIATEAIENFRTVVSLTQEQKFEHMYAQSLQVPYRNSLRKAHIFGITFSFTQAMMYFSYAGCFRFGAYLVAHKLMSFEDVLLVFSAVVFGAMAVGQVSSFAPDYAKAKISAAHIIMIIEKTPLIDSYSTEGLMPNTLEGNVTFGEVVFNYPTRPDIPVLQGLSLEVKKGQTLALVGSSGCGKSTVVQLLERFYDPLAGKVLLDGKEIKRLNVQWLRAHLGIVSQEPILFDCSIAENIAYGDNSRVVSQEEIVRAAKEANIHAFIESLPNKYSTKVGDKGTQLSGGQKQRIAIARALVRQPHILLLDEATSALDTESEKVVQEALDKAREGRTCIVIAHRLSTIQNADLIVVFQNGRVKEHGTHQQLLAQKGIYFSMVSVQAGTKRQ

inhibition (INH) [1]: Active
inhibition (INH) [9]: Active
inhibition (INH) [11]: Dose-Dependent Effect
fold change (FC) [15]: 2
SMILES: O=C(Nc1ccccc1)c1ccccc1OCc1nc2cc3cccnc3cc2nc1COc1ccccc1C(=O)Nc1ccccc1
Activity (SK-HEP1 [2]): Active
inhibition at 72 h, 4 µM [3]: 40%
Activity (HMC3): Non-Toxic
Activity (A704): Active
Activity (HT-29 [4]): Active
Activity (HuP-T3 [5]): Non-Toxic
Activity (U-87 MG [6]): Active
Activity (U-87 MG [7]): Non-Toxic
Activity (SK-HEP1 [8]): inactive
Activity (U-87 MG [10]): Active
Activity (HuP-T3 [12]): inactive
Activity (HGC-27): 50%
Activity (HT-29 [13]): inactive
Activity (HuP-T3 [14]): inactive
